The subject of assay [1] is Candida albicans. The assay can be described thus: Antifungal activity against Candida albicans ATCC 10231 at 50 ug after 24 hrs by agar diffusion method. It is filed as functional. A digest of the protocol: (§1)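 Yeasts grown on yeast extract peptone dextrose medium at 30 °C for 24 h, then agar well diffusion with 50 µg compound in 80% DMSO; 80% DMSO alone as control. Averaged inhibition zone diameter from triplicate, scored 6-9, 9-12 or >12 mm.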

In assay [2] the test system is MDA-MB-231. The assay can be described thus: Antiproliferative activity against human MDA-MB-231 cells after 72 hrs by MTT assay. The conditions noted are these: MDA-MB-231, 72 h. Format: functional. A digest of the protocol:
(§2)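 5000 cells per well added to pre-equilibrated medium at 37 °C; compounds from 10^-3 M DMSO stocks, final 10^-5 M. After 72 h, MTT (5 g/L) for 4 h, formazan dissolved in DMSO, OD 550 nm. % growth inhibition vs 1% DMSO medium (0%) and 10% SDS lysis (100%); mean ± SEM, 24 measures, three independent experiments.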
Background: Formazan colour is commonly taken as a measure of viable cells.

Assay [3] relates to Pichia kudriavzevii. The assay is described as follows: Antifungal activity against Issatchenkia orientalis DSM6128 at 50 ug after 24 hrs by agar diffusion method. Format: functional, organism-based. A digest of the protocol:
as §1
For orientation: A growth-free zone around the sample is the usual read-out of agar diffusion tests.

The subject of assay [4] is Listeria innocua. The assay can be described thus: Antibacterial activity against Listeria innocua at 50 ug after 24 hrs by agar diffusion method. Format: functional. A digest of the protocol: (§3)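 Bacteria pre-grown 24 h on nutritive agar (tryptone soy agar for E. faecalis, L. inocua) at 37 °C (30 °C for E. faecalis, L. inocua, B. cereus). Agar well diffusion with 50 µg compound in 80% DMSO; 80% DMSO alone as control. Inhibition zone diameter averaged from triplicate, scored 6-9, 9-12, >12 mm.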

Assay [5] deals with Klebsiella pneumoniae. The assay can be described thus: Antibacterial activity against Klebsiella pneumoniae CIP 53153 at 50 ug after 24 hrs by agar diffusion method. It is filed as functional, organism-based. A digest of the protocol:
as §3

The test system of assay [6] is Candida tropicalis. The assay is described as follows: Antifungal activity against Candida tropicalis DSM 1346 at 50 ug after 24 hrs by agar diffusion method. Format: functional. The method, boiled down: as §1
The test system of assay [7] is Escherichia coli. The assay can be described thus: Antibacterial activity against Escherichia coli ATCC 25922 at 50 ug after 24 hrs by agar diffusion method. It is filed as functional. The method, boiled down:
as §3

Assay [8] has as its system Enterococcus faecalis. The assay is described as follows: Antibacterial activity against Enterococcus faecalis CIP 103214 at 50 ug after 24 hrs by agar diffusion method. It is filed as functional. A digest of the protocol: as §3
Assay [9] deals with Staphylococcus aureus. The assay is described as follows: Antibacterial activity against Staphylococcus aureus ATCC 25923 at 50 ug after 24 hrs by agar diffusion method. It is filed as functional. Particulars: for zone of inhibition at 50 µg/disc: Staphylococcus aureus, ATCC 25923, 24 h, read-out: IZ. A digest of the protocol:
as §3

For assay [10], the system named is MCF7. The assay is described as follows: Antiproliferative activity against human MCF7 cells after 72 hrs by MTT assay. Particulars: MCF7, 72 h. Format: functional. A digest of the protocol: as §2
The subject of assay [11] is Pseudomonas aeruginosa. The assay is described as follows: Antibacterial activity against Pseudomonas aeruginosa ATCC 27853 at 50 ug after 24 hrs by agar diffusion method. It is filed as functional, organism-based. A digest of the protocol: as §3
Assay [12] concerns Nakaseomyces glabratus. The assay is described as follows: Antifungal activity against Candida glabrata DSM6425 at 50 ug after 24 hrs by agar diffusion method. Format: functional. A digest of the protocol:
as §1

Assay [13] relates to MDA-MB-231. The assay is described as follows: Antiproliferative activity against human MDA-MB-231 cells at 10 uM after 72 hrs by MTT assay. Particulars: MDA-MB-231, 72 h. Format: functional. The method, boiled down: as §2
Assay [14] concerns Bacillus cereus. The assay can be described thus: Antibacterial activity against Bacillus cereus at 50 ug after 24 hrs by agar diffusion method. Format: functional. A digest of the protocol:
as §3

In assay [15] the test system is Staphylococcus aureus. The assay can be described thus: Antibacterial activity against Staphylococcus aureus ATCC 25923 after 24 hrs by broth macrodilution method. It is filed as functional. Particulars: ATCC 25923, 24 h. The method, boiled down:
(§4)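 Bacteria pre-grown 24 h on nutritive agar (tryptone soy agar for E. faecalis, L. inocua) at 37 °C (30 °C for E. faecalis, L. inocua, B. cereus). MIC and MBC determined by macro-dilution broth method; MBC = lowest concentration killing 99.99% of inoculum. Compounds in DMSO, max 2.13% solvent in cultures. Triplicate.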

Assay [16] deals with Bacillus cereus. The assay is described as follows: Antibacterial activity against Bacillus cereus after 24 hrs by broth macrodilution method. Format: functional. The method, boiled down: as §4

Consider 12 compounds from ChEMBL document CHEMBL1139303, “One-pot synthesis of 5-phenylimino, 5-thieno or 5-oxo-1,2,3-dithiazoles and evaluation of their antimicrobial and antitumor activity” (2009).

Values after ≈ are worked out from the molar mass of the structure shown. Active and inactive are the calls of the source. The rule behind the calls is not given here. Where only a bound is given, the exact number is not on record here.

For `c1ccc(/N=c2\ssnc2-c2ccccc2)cc1`, the outcome in [1], in assay [3], in assay [4], in assay [5], in assay [6] and in assay [7] was inactive. Besides, the outcome in assay [8], in assay [11], in assay [12] and in assay [14] was inactive. Also, the 50% growth inhibitory concentration (GI50) was greater than 10 µM in assay [2] and 10 µM in [10]. The zone of inhibition at 50 µg/disc in assay [9] was 6 mm. This compound also registered an inhibition at 10 µM in assay [13] of 0%.

Turning to `O=[N+]([O-])c1ccc(-c2nssc2=S)cc1`, the outcome in assay [1], in assay [3], in assay [4], in assay [5], in assay [6] and in [7] was inactive. Also, the outcome in [8], in assay [11], in [12] and in assay [14] was inactive. In addition, the GI50 in assay [2] and in assay [10] was greater than 10 µM throughout. The zone of inhibition at 50 µg/disc in assay [9] amounted to 6 mm. This compound also showed an inhibition at 10 µM in [13] of 0%.

For the compound `c1ccc(/N=c2\ssnc2-c2cccs2)cc1`, the outcome in assay [1], in assay [3], in assay [4], in [5], in assay [6] and in [7] was inactive. Besides, the outcome in [8], in [9], in [11], in assay [12] and in [14] was inactive. For the same compound, the concentration for 50% growth inhibition (GI50) in assay [2] and in assay [10] was greater than 10 µM in each case. In addition, at 10 µM the inhibition in assay [13] was 0%.

For the compound `S=c1ssnc1-c1cc2ccccc2o1`, the outcome in assay [1], in assay [3], in [4], in [5], in assay [6] and in assay [7] was inactive. The result in [8], in [9], in assay [11], in [12] and in [14] was inactive. Also, the 50% growth inhibitory concentration (GI50) in [2] and in assay [10] was greater than 10 µM in each case. This compound displayed an inhibition at 10 µM in assay [13] of 0%.

Turning to `Cc1nss/c1=N\c1ccccc1`, the result in assay [1], in [3], in [4], in assay [5], in assay [6] and in assay [7] was inactive. The outcome in assay [8], in assay [9], in assay [11], in assay [12] and in assay [14] was inactive. Further, the 50% growth inhibitory concentration (GI50) in assay [2] and in assay [10] was greater than 10 µM in each case. The compound further returned an inhibition at 10 µM in [13] of 0%.

Turning to `S=c1ssnc1-c1cccs1`, the result in assay [1], in [3], in assay [4], in [5], in assay [6] and in assay [7] was inactive. Also, the result in assay [8], in [9], in [11], in assay [12] and in [14] was inactive. Moreover, the GI50 in [2] and in assay [10] was greater than 10 µM each time. In addition, the inhibition at 10 µM in assay [13] came out at 0%.

Consider `c1ccc(/N=c2\ssnc2-c2cc3ccccc3o2)cc1`, for which the outcome in assay [1], in assay [3], in [4], in assay [5], in [6] and in assay [7] was inactive. The result in assay [8], in assay [9], in [11], in [12] and in [14] was inactive. In addition, the GI50 in assay [2] was greater than 10 µM; in assay [10], 10 µM. Further, in assay [13], 10 µM produced 0% inhibition.

Take `Fc1ccc(-c2nssc2=S)cc1`: the result in assay [1], in [3], in assay [4], in assay [5], in [6] and in assay [7] was inactive. The result in assay [8], in [9], in [11], in assay [12] and in assay [14] was inactive. For the same compound, the concentration for 50% growth inhibition (GI50) in assay [2] and in assay [10] was greater than 10 µM throughout. Further, in [13], the inhibition at 10 µM amounted to 0%.

Take `Cc1nssc1=S`: the outcome in assay [1], in [3], in assay [4], in assay [5], in [6] and in assay [7] was inactive. The result in assay [8], in assay [11], in [12] and in assay [14] was inactive. In addition, the 50% growth inhibitory concentration (GI50) in assay [2] and in assay [10] was greater than 10 µM in each case. This compound returned a minimal bactericidal concentration (MBC) in assay [15] greater than 48 µg/mL. The compound also gave an MIC in [15] of 48 µg/mL (≈ 322 µM). In addition, the zone of inhibition at 50 µg/disc in [9] was found to be 6 mm. Moreover, in assay [13], testing at 10 µM gave an inhibition of 0%.

For `S=c1ssnc1-c1ccccc1`, the result in assay [1], in assay [3], in assay [4], in [5], in [6] and in [7] was inactive. The result in [8], in assay [11] and in assay [12] was inactive. Besides, the concentration for 50% growth inhibition (GI50) in assay [2] and in [10] was greater than 10 µM throughout. For the same compound, the minimal bactericidal concentration (MBC) in assay [16] and in [15] was greater than 48 µg/mL throughout. The minimum inhibitory concentration (MIC) in [16] was greater than 48 µg/mL; in assay [15], 32 µg/mL (≈ 151 µM). Also, the values for the zone of inhibition at 50 µg/disc in assay [9] and in assay [14] (read-out: IZ) were 12 mm and 9 mm, respectively. Further, in assay [13], the inhibition at 10 µM came to 0%.

For the compound `Fc1ccc(-c2nss/c2=N\c2ccccc2)cc1`, the outcome in assay [1], in assay [3], in [4], in assay [5], in assay [6] and in assay [7] was inactive. In addition, the result in [8], in assay [9], in [11], in assay [12] and in [14] was inactive. Moreover, the GI50 was greater than 10 µM in assay [2] and 10 µM in assay [10]. Further, the inhibition at 10 µM in assay [13] came to 0%.

For `O=[N+]([O-])c1ccc(-c2nss/c2=N\c2ccccc2)cc1`, the result in assay [1], in assay [3], in [4], in [5], in [6] and in [7] was inactive. For the same compound, the outcome in [8], in [9], in assay [11], in assay [12] and in assay [14] was inactive. Besides, the GI50 was greater than 10 µM in [2] and 10 µM in assay [10]. In [13], at 10 µM the inhibition was 0%.

One may read the GI50 as the concentration that inhibits growth by half. Higher therefore signals less potent growth inhibition. As a reminder, the inhibition is the change of the read-out against control, counted positive when it falls. For orientation: MBC means the lowest tested concentration that kills the bacteria rather than only halting them. Broadly, the MIC is the lowest concentration found to suppress growth. Low readings indicate inhibition by little substance, high ones a need for much substance.
